Active and inactive are the calls of the source. No cut-off for these calls is given here.
Assays:
[1] = test system: Rattus norvegicus; assay: Antiinflammatory activity in Wistar albino rat assessed as inhibition of carrageenan-induced paw edema at 50 mg/kg, po administered 30 mins prior to carrageenan challenge measured at 2 hrs by plethysmometric analysis relative to control; format: functional
How it was run: (§1)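 Groups of six male Wistar albino rats (200–250 g), fasted 12 h before and during the test. Agents given orally at 50 mg/kg; vehicle controls received tween 80 (95:5). After 30 min, 0.1 mL of 1% w/v carrageenan in saline injected subplantar into the left hind paw. Paw volume by plethysmometer at 0 h (within 30 s) and at 1, 2, 3 and 4 h. % edema inhibition from (Vt−V0) vs control; mean SEM, ANOVA.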

[2] = test system: Rattus norvegicus; assay: Antiinflammatory activity in Wistar albino rat assessed as inhibition of carrageenan-induced paw edema at 50 mg/kg, po administered 30 mins prior to carrageenan challenge measured at 3 hrs by plethysmometric analysis relative to control; format: functional; how it was run: as §1
[3] = target: T1, Prostaglandin G/H synthase 1 (Ovis aries) (UniProt P05979); assay: Inhibition of ovine COX1 using arachidonic acid as substrate assessed as production of PGF2alpha at 30 uM preincubated for 10 mins followed by substrate addition measured after 2 mins by EIA in presence of stannous chloride relative to control
T1 sequence (whole entry): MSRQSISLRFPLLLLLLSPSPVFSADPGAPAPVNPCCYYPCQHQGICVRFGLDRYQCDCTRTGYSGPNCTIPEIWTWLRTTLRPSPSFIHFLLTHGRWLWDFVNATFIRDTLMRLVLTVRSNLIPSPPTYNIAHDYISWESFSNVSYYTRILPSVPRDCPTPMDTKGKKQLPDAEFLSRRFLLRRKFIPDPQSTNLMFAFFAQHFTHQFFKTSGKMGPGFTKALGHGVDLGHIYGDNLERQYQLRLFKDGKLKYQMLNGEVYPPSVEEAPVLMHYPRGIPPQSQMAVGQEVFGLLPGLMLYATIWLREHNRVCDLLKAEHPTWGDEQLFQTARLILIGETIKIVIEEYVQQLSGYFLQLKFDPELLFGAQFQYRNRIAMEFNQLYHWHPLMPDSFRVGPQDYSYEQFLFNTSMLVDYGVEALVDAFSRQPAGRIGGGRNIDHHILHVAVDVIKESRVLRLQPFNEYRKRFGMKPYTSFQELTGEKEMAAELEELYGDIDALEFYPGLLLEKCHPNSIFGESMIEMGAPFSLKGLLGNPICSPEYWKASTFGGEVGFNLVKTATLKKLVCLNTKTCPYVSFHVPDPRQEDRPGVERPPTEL

[4] = test system: Rattus norvegicus; assay: Antiinflammatory activity in Wistar albino rat assessed as inhibition of carrageenan-induced paw edema at 50 mg/kg, po administered 30 mins prior to carrageenan challenge measured at 1 hr by plethysmometric analysis relative to control; format: functional; how it was run: as §1
[5] = test system: Rattus norvegicus; assay: Antiinflammatory activity in Wistar albino rat assessed as inhibition of carrageenan-induced paw edema at 50 mg/kg, po administered 30 mins prior to carrageenan challenge measured at 4 hrs by plethysmometric analysis relative to control; format: functional; how it was run: as §1
[6] = target: T2, Prostaglandin G/H synthase 1 (Ovis aries, UniProt P05979); assay: Inhibition of ovine COX1 using arachidonic acid as substrate assessed as production of PGF2alpha preincubated for 10 mins followed by substrate addition measured after 2 mins by EIA in presence of stannous chloride
T2 sequence (P05979 whole entry): T1 sequence (whole entry)
How it was run: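 Kit-based EIA in 0.1 M Tris-HCl pH 8 with 2 mM phenol. Enzyme and compound preincubated 10 min at 37 °C; arachidonic acid started a 2 min reaction, stopped with 1 M HCl, then stannous chloride 5 min at room temperature. EIA plate incubated 18 h, Ellman's reagent, read at 410 nm.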

[7] = test system: Rattus norvegicus; assay: Antiinflammatory activity in Wistar albino rat assessed as inhibition of carrageenan-induced paw edema at 50 mg/kg, ip administered 30 mins prior to carrageenan challenge measured at 4 hrs by plethysmometric analysis relative to control; format: functional; settings: route intraperitoneal
How it was run: (§2)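 Male Wistar albino rats (200–250 g), food withdrawn 12 h before and during the test, in groups of six. Reference drug given ip; controls received tween 80 (95:5). At 30 min, 0.1 mL of 1% w/v carrageenan in saline injected subplantar into the left hind paw. Plethysmometer paw volume read within 30 s, then at 1–4 h. % inhibition vs control (Vt−V0); mean SEM, ANOVA.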

[8] = test system: Rattus norvegicus; assay: Antiinflammatory activity in Wistar albino rat assessed as inhibition of carrageenan-induced paw edema at 50 mg/kg, ip administered 30 mins prior to carrageenan challenge measured at 3 hrs by plethysmometric analysis relative to control; format: functional; settings: route intraperitoneal; how it was run: as §2
[9] = test system: Rattus norvegicus; assay: Antiinflammatory activity in Wistar albino rat assessed as inhibition of carrageenan-induced paw edema at 50 mg/kg, ip administered 30 mins prior to carrageenan challenge measured at 2 hrs by plethysmometric analysis relative to control; format: functional; settings: route intraperitoneal; how it was run: as §2
[10] = test system: Rattus norvegicus; assay: Antiinflammatory activity in Wistar albino rat assessed as inhibition of carrageenan-induced paw edema at 50 mg/kg, ip administered 30 mins prior to carrageenan challenge measured at 1 hr by plethysmometric analysis relative to control; format: functional; settings: route intraperitoneal; how it was run: as §2

inhibition [3]	IC50 [6] [nM]	SMILES	inhibition in vivo at 50 mg/kg [1] [%]	inhibition in vivo at 50 mg/kg [2] [%]	inhibition in vivo at 50 mg/kg [4] [%]	inhibition in vivo at 50 mg/kg [5] [%]	inhibition in vivo at 50 mg/kg [7] [%]	inhibition in vivo at 50 mg/kg [8] [%]	inhibition in vivo at 50 mg/kg [9] [%]	inhibition in vivo at 50 mg/kg [10] [%]
inactive	–	N#Cc1ccc(-n2nc(C(F)(F)F)cc2-c2ccco2)cc1	79.1	67.6	79.8	61.6	–	–	–	–
86.9%	1110	NC(=S)c1ccc(-n2nc(C(F)(F)F)cc2-c2ccc(Cl)cc2)cc1	77.4	63	89.9	61.5	–	–	–	–
86.1%	2350	NC(=S)c1ccc(-n2nc(C(F)(F)F)cc2-c2ccc(Br)cc2)cc1	84.9	72.8	54.5	60.3	–	–	–	–
–	–	NC(=S)c1ccc(-n2nc(C(F)(F)F)cc2-c2ccc3ccccc3c2)cc1	72.9	53.2	92.9	46	–	–	–	–
inactive	–	Cc1ccc(-c2cc(C(F)(F)F)nn2-c2ccc(C#N)cc2)cc1	87.2	82.7	65.7	80.2	–	–	–	–
97%	1110	N#Cc1ccc(-n2nc(C(F)(F)F)cc2-c2ccccc2)cc1	81.1	84.4	91.9	91	–	–	–	–
97.9%	1420	NC(=S)c1ccc(-n2nc(C(F)(F)F)cc2-c2ccccc2)cc1	74.9	49.7	82.8	50	–	–	–	–
39.8%	–	NC(=S)c1ccc(-n2nc(C(F)(F)F)cc2-c2cccs2)cc1	73.4	57.2	85.9	61.5	–	–	–	–
44.3%	> 30000	Cc1ccc(-c2cc(C(F)(F)F)nn2-c2ccc(C(N)=S)cc2)cc1	79.4	60.1	73.7	51.7	–	–	–	–
inactive	–	N#Cc1ccc(-n2nc(C(F)(F)F)cc2-c2ccc(Cl)cc2)cc1	76.5	67.6	26.3	65	–	–	–	–
inactive	> 30000	NC(=S)c1ccc(-n2nc(C(F)(F)F)cc2-c2ccc(F)cc2)cc1	85.4	71.7	74.8	82.8	–	–	–	–
20.1%	> 30000	NC(=S)c1ccc(-n2nc(C(F)(F)F)cc2-c2ccco2)cc1	77.4	58.4	82.8	59.8	–	–	–	–
20.7%	–	N#Cc1ccc(-n2nc(C(F)(F)F)cc2-c2ccc3ccccc3c2)cc1	67.8	59.5	84.8	48	–	–	–	–
inactive	–	N#Cc1ccc(-n2nc(C(F)(F)F)cc2-c2ccc(F)cc2)cc1	81.1	84.4	79.8	90.4	–	–	–	–
inactive	–	N#Cc1ccc(-n2nc(C(F)(F)F)cc2-c2cccs2)cc1	71.4	57.8	81.8	55.9	–	–	–	–
–	–	COc1ccc(-c2cc(C(F)(F)F)nn2-c2ccc(C#N)cc2)cc1	85.2	69.9	44.4	54.8	–	–	–	–
–	–	COc1ccc2c(c1)c(CC(=O)O)c(C)n2C(=O)c1ccc(Cl)cc1 [INDOMETHACIN]	–	–	–	–	90.2	85	90.3	96
–	–	COc1ccc(-c2cc(C(F)(F)F)nn2-c2ccc(C(N)=S)cc2)cc1	77.9	65.9	78.8	52.9	–	–	–	–
13.4%	> 30000	N#Cc1ccc(-n2nc(C(F)(F)F)cc2-c2ccc(Br)cc2)cc1	88.8	83.8	78.8	86.4	–	–	–	–

— ChEMBL document CHEMBL2413020 (Bioorg Med Chem, 2013)
